# UBC13 polyUb – human UBC13 polyubiquitination inhibition. P61088. UBC13 polyubiquitin chain formation, TR-FRET. inhibition, % at 20 µM. 330,000 compounds, 0.47% hits; in the data active = inhibition above about 45%, passing the limit was not always enough; inconclusive = no clear call, values can overlap the other calls
# Target sequence (P61088 whole entry, looked up): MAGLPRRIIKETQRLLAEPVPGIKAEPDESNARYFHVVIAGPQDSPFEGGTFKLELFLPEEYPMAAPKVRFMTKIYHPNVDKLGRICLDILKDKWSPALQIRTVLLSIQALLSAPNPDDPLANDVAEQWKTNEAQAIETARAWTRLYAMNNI
# UCH37 inh – human UCH37 deubiquitinating enzyme inhibition | Q9Y5K5 | purified proteasome/UCH37, Ub-AMC cleavage fluorescence | inhibition, % (no concentration beside the values) | 330,000 compounds, 0.33% hits;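 active = mean inhibition over replicate wells above about 20%, limit read from the data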;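 also: 0% = compound-free wells with enzyme and 100% = wells lacking proteasome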
#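 Material: human UCH37 enzyme supplied as purified proteasome complex. Measure: % inhibition of Ub-AMC cleavage fluorescence. Medium: pH 7.4 Tris-HCl (50 mM) with ovalbumin, ATP-MgCl2, DTT. Times: 30 min preincubation with enzyme, 25 min cleavage at room temperature. Detection: AMC fluorescence intensity at 355/460 nm.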
# PREPL inh – inhibits the human prolyl oligopeptidase-like enzyme; Q4J6C6; recombinant PREPL, fluorescence polarization activity-based probe; inhibition, % at 5.96 µM; 320,000 compounds, 0.68% hits; in the data active = inhibition above about 43%;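 also: 0% = enzyme with DMSO and 100% = wells lacking enzyme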
# Apaf1 inhib – inhibitors of human Apaf-1 apoptosome; 330,000 compounds, 0.71% hits; reconstituted apoptosome caspase-3 activity, DEVD-Rh110 fluorescence; O14727; inhibition, % at 20 µM; active = inhibition of at least 40% at 20 µM;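 also: plate controls were DMSO wells for no effect and DEVD-CHO caspase inhibitor wells for full effect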
#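 Medium: Hepes buffer, pH 7.5 / System: biochemical Apaf-1 apoptosome reconstitution / Measured by: Rh110 fluorescence, excitation 480 nm, emission 540 nm / Times: compound with Apaf-1, dATP, procaspase-3 30 min, then 50 min reaction, room temperature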
# Active calls of the source: *; ? = inconclusive; nt = no result shown. A selection: hits, their analogues and other compounds. The true share with any hit is near 1.5%.
SMILES,UBC13 polyUb,UCH37 inh,PREPL inh,Apaf1 inhib
CCOc1cc(CNCCO)cc(Br)c1OCc1ccc(Cl)cc1Cl,56*,-1,-50,38
CCc1cc2c(nc1CC)CCN(CC/C(C)=N/OC[C@H]1O[C@H](c3ccccc3)C=C[C@@H]1Oc1ccc(OC)cc1)C2,7,nt,nt,43*
COc1ccc(-c2ccc(/C=N/N3C(=O)C4C5C=CC(C6CC56)C4C3=O)o2)c([N+](=O)[O-])c1 (stereo not drawn),-20,nt,15,15
CCOC(=O)CNC(=O)/C=C/c1ccc2c(c1)OCO2,3,-54,0,-2
CCOC(=O)[C@@H]1[C@H]2COc3ccc(Br)cc3[C@@H]2N2C(=O)N(c3ccc(F)cc3)C(=O)[C@@]12C,6,20*,-9,22
O=C(NN=Cc1ccc(Br)o1)c1cc([N+](=O)[O-])cc([N+](=O)[O-])c1,nt,2,nt,nt
COc1cc(C=NNC(=O)CC23CC4CC(CC(C4)C2)C3)cc(Br)c1OCC(=O)N(C)C,nt,3,nt,nt
COc1ccc(C=NNC(=O)c2cc(Br)ccc2O)cc1Cn1cc(Cl)cn1,nt,-57,nt,nt
O=C(O)c1cc(N=Nc2c(O)ccc3ccccc23)cc(C(=O)O)c1,nt,26*,nt,nt
CC(C)(C)c1[nH]nc2c1C(c1ccc(OC(=O)c3ccco3)cc1)C(C#N)=C(N)O2 (stereo not drawn),14,4,71*,7
O=C1Nc2cc(C(=O)NCCN3CCCCCC3)ccc2S/C1=C\c1ccccc1,36,3,-13,23
COc1ccc(C=NNC(=O)COc2cc(C)cc(C)c2)cc1COC(C)=O,nt,3,nt,nt
Cc1ccccc1OCCn1cc(C(=S)N2CCN(C)CC2)c2ccccc21,26,3,59*,12
O=c1[nH]c(NN=Cc2ccccc2Br)nnc1-c1ccccc1,nt,4,nt,nt
CCOc1ccc2nc(N3C(=O)C(O)=C(C(=O)c4ccco4)C3c3ccco3)sc2c1 (stereo not drawn),-49,6,18,8
NC(=NOS(=O)(=O)c1ccc([N+](=O)[O-])cc1)c1ccncc1,nt,3,nt,nt
CC(OC(=O)c1ccc([N+](=O)[O-])s1)C(=O)NC1CCCCC1C (stereo not drawn),-21,23*,30,28
CCN(CC)c1ccc(C=Nc2ccc(N(C)C)cc2)c(O)c1,-75,3,17,44*
O=C(NN=Cc1cccc(O)c1)c1cc(-c2ccccc2)nc2ccccc12,nt,-3,nt,nt
COc1ccc(Nc2ccnc3ccccc23)cc1,2,9,8,-16
O=C(Nc1ccc(Br)cn1)C1CCCN1S(=O)(=O)c1ccccc1 (stereo not drawn),8,30*,-2,-1
N#C/C(=C\c1ccc(-c2ccc(C(=O)O)cc2)o1)C(=O)NCC1CCCO1 (stereo not drawn),5,-24,-12,-2
COc1ccc(-c2cc(C#N)nc(N3CCN(C)CC3)n2)cc1,-8,-11,-48,8
COc1cc2c(cc1OC)C(C)N(C(=O)c1cc3c(=O)oc4ccc(C)cc4c3s1)CC2 (stereo not drawn),47*,nt,-1,11
Cn1ccc(C(=O)NN=Cc2c[nH]c3ccccc23)n1,nt,8,nt,nt
SMILES,UBC13 polyUb,UCH37 inh,PREPL inh,Apaf1 inhib
COc1cc(/C=C2\S/C(=N/S(=O)(=O)c3ccc(C)cc3)NC2=O)c([N+](=O)[O-])cc1OC,-12,20*,8,19
COc1cc(C=NNC2=NC(C)(C)Cc3ccccc32)cc(OC)c1OC,nt,9,nt,nt
CC(C)S(=O)(=O)C1=NSC2=NC(=O)/C(=C\c3ccc(-c4cccc(C(=O)O)c4)o3)C(=N)N21,nt,22*,nt,nt
CC(=O)CCc1ccc(OCC(O)CNC2CCCc3ccccc32)cc1 (stereo not drawn),6,-1,-5,65*
CNC(=O)c1cc(Oc2ccc(NC(=O)Nc3ccc(Cl)c(C(F)(F)F)c3)cc2)ccn1,-16,31*,-16,6
c1ccc(-c2nnc(-c3ccccn3)nc2NC2CCCCC2)cc1,-3,4,86*,20
OC(CN1CCN(c2ccccc2)CC1)c1c[nH]c2ccccc12 (stereo not drawn),-1,24*,14,17
CCN(CC)CCN1CCn2c3c(c4cc(C)ccc42)CCCC31 (stereo not drawn),-12,2,52*,28
O=C1C=C(Nc2cccc3cccnc23)c2ccccc2C1=O,-23,nt,25,47*
Cc1cccc(C)c1NC(=O)COC(=O)c1c2c(nc3ccccc13)/C(=C\c1ccc3c(c1)OCO3)CCC2,nt,-319,71*,nt
Cc1ccc(CN2CCN(N=Cc3cc(Br)ccc3F)CC2)cc1,nt,-2,nt,nt
Cn1cccc1C=NN1CCN(Cc2cccc3ccccc23)CC1,nt,5,nt,nt
COc1ccc(NC(C)C(=O)NN=Cc2ccccc2OCc2cccc(Br)c2)cc1 (stereo not drawn),nt,3,nt,nt
